Experimental data reported in publication PMC3074116 (Translational stroke research, 2011).

How the values were obtained:
H4IIE cells [1] = test: Intracellular glutathione; type: cell-based, rat; details: for effect on intracellular GSH content: 1–300 μM; for GSH content TC50: 24-h exposure
H4IIE cells [2] = test: Lipid peroxidation measured as 8-isoprostane; type: cell-based, rat; details: 1–300 μM
[3] = Metabolic stability in rat microsomes; type: in vitro ADME; details: 1 μM; for metabolic stability (in words): male Sprague–Dawley rat microsomal preparation; for percent of parent remaining: HPLC/MS
Method in brief: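 Incubated at 1 μM for 30 min at 37°C with pooled liver microsomes from non-induced male Sprague–Dawley rats. Parent loss measured by HPLC-MS on a C18 column at 50°C (water/0.1% formic acid; acetonitrile/0.07% formic acid). Triplicate percent parent remaining; ranked low (100–65%), moderate (65–45%) or high (<45%) metabolism.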

H4IIE cells [4] = test: CTox ranking; type: cell-based, rat; details: generated from TC50 values by proprietary algorithm
[5] = Solubility in culture medium; type: physicochemical; details: for soluble up to and including: culture medium with 10% bovine serum and 10% calf serum, 37°C
H4IIE cells [6] = details: for Cell number (cell mass) TC50: 24-h exposure, n=7 replicates
H4IIE cells [7] = details: 24-h exposure, GST leakage, n=3 replicates
[8] = tested on: rabbit embolic stroke model; details: cited from earlier work
P-glycoprotein (PgP) = test: P-glycoprotein binding using the MTT assay with and without cyclosporin A; details: 50 μM, 24-h exposure, n=7; for % Control (compound+CSA): with CSA; for % Control (compound): without CSA
H4IIE cells [9] = details: 24-h exposure, n=7 replicates
HT22 cells [10] = details: read-out: EC50 neuroprotection, glutamate (5 mM); cited from earlier work
HT22 cells [11] = details: cited from earlier work
rat cognition assay = details: 10 mg/kg by gavage; cited from earlier work
[12] = 100 mg/kg single bolus injection

Row | Structure (SMILES) | effect on intracellular GSH content (H4IIE cells [1]) | GSH content TC50 (H4IIE cells [1]) [µM] | effect on 8-isoprostane (lipid peroxidation) (H4IIE cells [2]) | metabolic stability (in words) [3] | percent of parent remaining ([3]; rat microsomes, 30 min at 37°C) [%] | CTox value (sustained concentration expected to produce toxicity in a rat 14-day repeat dose study) (H4IIE cells [4]) [µM] | soluble up to and including [5] [µM] | Cell number (cell mass) TC50 (H4IIE cells [6]) [µM] | MemTox TC50 (H4IIE cells [7]) [µM] | % Control (compound+CSA) (P-glycoprotein (PgP)) [%] | % Control (compound) (P-glycoprotein (PgP)) [%] | other results
1 | CC(C)(C)[N+]([O-])=Cc1ccc(S(=O)(=O)[O-])cc1S(=O)(=O)[O-].[Na+].[Na+] [NXY-059, Disodium 4-[[(1,1,-dimethylethyl)imino]methyl]benzene-1,3-disulfonate N-oxide] | no effect | > 300 | no effect | very stable metabolically | 93 | > 300 | ≥ 300 | >300 | >300 | 93.6 | 100.0 | maximum therapeutic window ([8]; time following embolization): 1 h
2 | CC1=NN(c2ccccc2)C(=O)C1 [Radicut, 3-Methyl-1-phenyl-2-pyrazolin-5-one] | no effect | > 300 | no effect | metabolically unstable | 28 | > 300 | – | >300 | >300 | 94.8 | 95.9 | solubility [5]: ≥ 300 µM; decrease in cell proliferation (H4IIE cells [6]; 300-μM exposure): 30%; time of administration following embolization at which still active [8]: 3 h
3 | COc1cc(C=Cc2cc(/C=C/c3ccc(O)c(OC)c3)nn2-c2ccccc2)ccc1O [CNB-001] | – | 76 | did not have any effect | metabolically unstable | 42 | 42 | ≥ 100 | 88 | 193 | 79.0 | 79.9 | metabolism ranking ([3]; rat microsomes, 30 min at 37°C): high (<45% as high); solubility at 300 μM ([5]; culture medium, 300 μM): not completely soluble; MTT TC50 (H4IIE cells [9]): 131 µM; concentration with apparent inhibition of EROD activity (Cytochrome P450 1A1/2; Fig. 2): above 10 μM; IC50 (Cytochrome P450 1A1/2; read-out: EROD activity inhibition IC50, H4IIE cells): ~25 µM; acute toxicity [8, 12]: without any signs of acute toxicity; behavior [8, 12]: significant behavioral improvement; EC50 (HT22 cells [10]): 0.7 µM; effect on GSH levels in HT22 cells (HT22 cells [11]): no effect; object recognition index (rat cognition assay): significantly increased
